Measured values reported in ChEMBL document CHEMBL1177721, “Cytotoxicity of artesunic acid homo- and heterodimer molecules toward sensitive and multidrug-resistant CCRF-CEM leukemia cells” (J Med Chem, 2010).
Calls of active or inactive are those of the source. The calls are words filed in the database; no cut-off is given here.

Columns and labels:
Assay type in all cases: functional, cell-based
CCRF-CEM = assay: Cytotoxicity against human CCRF-CEM by XTT assay
In short: (§1)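 XTT (tetrazolium cleavage by cellular dehydrogenases to formazan) read on plate reader. Cells kept in RPMI-1640 with 10% heat-inactivated FCS, 1% penicillin/streptomycin, 37 °C, 5% CO2. CEM/ADR5000 pulsed with 5000 ng/mL doxorubicin for 3 days every other week to keep P-glycoprotein overexpression. IC50 from dose-response curves, mean ± SD of two to three independent experiments, three parallel measurements each.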

ADR5000 cell line [1] = assay: Cytotoxicity against human CEM/ADR5000 by XTT assay; in short: as §1
ADR5000 cell line [2] = assay: Induction of apoptosis in human CEM/ADR5000 cells at 1 ug/mL after 24 hrs using propidium iodide staining by flow cytometry
In short: (§2)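 Nicoletti assay: cells were stained with propidium iodide and read by flow cytometry, counting 10 000 cells per sample. Cells were grown in RPMI-1640 with 10% heat-inactivated FCS and 1% penicillin/streptomycin at 37 °C under 5% CO2. To keep P-glycoprotein overexpressed, CEM/ADR5000 cells were given 5000 ng/mL doxorubicin for 3 days every other week.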

ADR5000 cell line [3] = assay: Increase in ROS generation in human CEM/ADR5000 cells at 1 ug/ml after 6 hrs 2',7'-dichlorodihydrofluoresceine diacetate staining by flow cytometry
ADR5000 cell line [4] = assay: Cell cycle arrest in human CEM/ADR5000 cells assessed as accumulation at G0/G1 phase 1 ug/ml after 48 hrs using propidium iodide staining by flow cytometry
ADR5000 cell line [5] = assay: Increase in ROS generation in human CEM/ADR5000 cells at 0 001 ug/ml after 24 hrs using 2',7'-dichlorodihydrofluoresceine diacetate staining by flow cytometry
In short: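 Intracellular ROS measured by H2DCFDA staining and flow cytometry. Cells at 5 × 10^5 cells/mL exposed to a range of concentrations, sampled at 6, 24, 48 and 72 h. Fluorescence histograms overlaid on untreated controls. Levels normalised to the median of three nontreated controls.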

ADR5000 cell line [6] = assay: Induction of apoptosis in human CEM/ADR5000 cells at 2 ug/mL after 48 hrs using propidium iodide staining by flow cytometry
ADR5000 cell line [7] = assay: Increase in ROS generation in human CEM/ADR5000 cells at 0 01 ug/ml after 72 hrs using 2',7'-dichlorodihydrofluoresceine diacetate staining by flow cytometry
ADR5000 cell line [8] = assay: Cell cycle arrest in human CEM/ADR5000 cells assessed as accumulation at G2/M phase 0.01 ug/ml after 48 hrs using propidium iodide staining by flow cytometry; in short: as §2
ADR5000 cell line [9] = assay: Cell cycle arrest in human CEM/ADR5000 cells assessed as accumulation at G0/G1 phase 10 ug/ml after 48 hrs using propidium iodide staining by flow cytometry; in short: as §2

## C=C(C)[C@@H]1CC[C@]2(COC(C)=O)CC[C@]3(C)[C@H](CC[C@@H]4[C@@]5(C)CC[C@H](OC(=O)CCC(=O)O[C@@H]6O[C@@H]7O[C@@]8(C)CC[C@H]9[C@H](C)CC[C@@H]([C@H]6C)[C@@]79OO8)C(C)(C)[C@@H]5CC[C@]43C)[C@@H]12
CCRF-CEM
  IC50: 31.9 µM
ADR5000 cell line [1]
  IC50: 20.8 µM

## C[C@@H]1CC[C@H]2[C@@H](C)C(=O)O[C@@H]3O[C@@]4(C)CC[C@@H]1[C@]32OO4 [ARTEMISININ]
CCRF-CEM
  IC50: 36.9 µM
ADR5000 cell line [1]
  IC50: 26.9 µM

## COc1cccc2c1C(=O)c1c(O)c3c(c(O)c1C2=O)C[C@@](O)(C(=O)CO)C[C@@H]3O[C@H]1C[C@H](N)[C@H](O)[C@H](C)O1 [DOXORUBICIN]
CCRF-CEM
  IC50: 0.0369 µM
ADR5000 cell line [2]
  Activity: Active
ADR5000 cell line [3]
  Activity: inactive
ADR5000 cell line [1]
  IC50: > 5.2 µM

## C=C(C)[C@@H]1CC[C@]2(COC(=O)CCC(=O)O[C@@H]3O[C@@H]4O[C@@]5(C)CC[C@H]6[C@H](C)CC[C@@H]([C@H]3C)[C@@]46OO5)CC[C@]3(C)[C@H](CC[C@@H]4[C@@]5(C)CC[C@H](O)C(C)(C)[C@@H]5CC[C@]43C)[C@@H]12
CCRF-CEM
  IC50: 9.7 µM
ADR5000 cell line [1]
  IC50: 11.9 µM

## C[C@H]1[C@H](OC(=O)CCC(=O)NCCCNC(=O)CCC(=O)O[C@@H]2O[C@@H]3O[C@@]4(C)CC[C@H]5[C@H](C)CC[C@@H]([C@H]2C)[C@@]35OO4)O[C@@H]2O[C@@]3(C)CC[C@H]4[C@H](C)CC[C@@H]1[C@@]24OO3
CCRF-CEM
  IC50: 1.2 µM
ADR5000 cell line [4]
  Activity: Active
ADR5000 cell line [1]
  IC50: 0.2 µM
ADR5000 cell line [5]
  Activity: Active
ADR5000 cell line [6]
  Activity: Active

## C=C(C)[C@@H]1CC[C@]2(COC(=O)CCC(=O)O[C@@H]3O[C@@H]4O[C@@]5(C)CC[C@H]6[C@H](C)CC[C@@H]([C@H]3C)[C@@]46OO5)CC[C@]3(C)[C@H](CC[C@@H]4[C@@]5(C)CC[C@H](OC(=O)CCC(=O)O[C@@H]6O[C@@H]7O[C@@]8(C)CC[C@H]9[C@H](C)CC[C@@H]([C@H]6C)[C@@]79OO8)C(C)(C)[C@@H]5CC[C@]43C)[C@@H]12
CCRF-CEM
  IC50: 42.9 µM
ADR5000 cell line [1]
  IC50: 42.1 µM

## C[C@H]1[C@H](OC(=O)CCC(=O)O)O[C@@H]2O[C@@]3(C)CC[C@H]4[C@H](C)CC[C@@H]1[C@@]24OO3 [ARTESUNATE]
CCRF-CEM
  IC50: 1.8 µM
ADR5000 cell line [7]
  Activity: Active
ADR5000 cell line [8]
  Activity: Active
ADR5000 cell line [1]
  IC50: 1.2 µM
ADR5000 cell line [9]
  Activity: Active
ADR5000 cell line [6]
  Activity: Active

## C=C(C)[C@@H]1CC[C@]2(CO)CC[C@]3(C)[C@H](CC[C@@H]4[C@@]5(C)CC[C@H](O)C(C)(C)[C@@H]5CC[C@]43C)[C@@H]12 [BETULIN]
CCRF-CEM
  IC50: 50.8 µM
ADR5000 cell line [1]
  IC50: 56.5 µM
